Values joined by “and” are separate entries in the source; they are usually repeats but may differ in a detail not shown here. Equal values may be shown once.
Experiments:
Phase 1 Part 1 = assay type: in vivo, homo sapiens
How it was run: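 Healthy adults were randomized to one oral dose of test compound (7, 20 or 40 mg; 6 active, 2 placebo per cohort), with a sentinel pair per cohort. Participants stayed in the unit ≥72 h post-dose, with follow-up at 6 ± 1 day. Adverse events were graded by CTCAE, and relatedness was assessed by the investigator. Placebo participants were pooled across cohorts.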

osteocalcin = assay: Serum bone turnover biomarker osteocalcin; assay type: in vivo, homo sapiens
How it was run: (§1)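 Participants got test compound (5, 15 or 20 mg) or placebo once daily on day 1 and days 3–16. Serum was drawn at screening and pre-dose on days 1, 5, 7, 12 and 16, and on days 22 (±1) and 45 (±2), at the same time as baseline. CTX-1, P1NP and osteocalcin were measured by electrochemiluminescence immunoassay and BSAP by sandwich ELISA. Results are percent change from baseline versus pooled placebo.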

[1] = test system: alveolar epithelial type II cells; details: cited from earlier work
[2] = Pharmacokinetics Part 1, single oral dose, plasma and urine; assay type: in vivo, homo sapiens
How it was run: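 Healthy adults (men and women of non-child-bearing potential) got one oral dose of test compound (7, 20 or 40 mg; 6 per cohort) or placebo. Plasma was sampled pre-dose, at 15 and 30 min, and at 1–48 h (72 h at 40 mg only). Urine was collected over 0–72 h intervals. Analysis was LC-MS/MS after protein precipitation (plasma 1.00–6000 nmol/L). t½ = ln(2)/λz. Dose proportionality was assessed graphically and by power model.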

AXIN2 mRNA = assay: Target engagement: AXIN2 mRNA; assay type: in vivo, homo sapiens; details: hair follicle
How it was run: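 Hair follicles (2 mm micropunch) and skin biopsies (4 mm) were taken from the lower back of the head on day −1 and on day 16, 8 ± 2 h after the last of 14 consecutive once-daily doses. AXIN2 mRNA was measured by qRT-PCR and normalized to the geometric mean of HPRT1, IPO8 and POLR2A. Fold change from baseline was calculated by 2^−ΔΔCt, versus 8 pooled placebo participants.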

BSAP = assay: Serum bone turnover biomarker BSAP; assay type: in vivo, homo sapiens
How it was run: as §1

Wnt7a = assay: Serum high-throughput proteomics; assay type: in vivo, homo sapiens; details: study day 16, 5, 15, 20 mg

Cc1cc(-c2nccc3c2ccn3CC(=O)Nc2ccc(-c3cnccn3)cn2)ccn1 [AZD5055]
Participants with at least one TEAE (Phase 1 Part 1; Part 1, 7 mg): 2 (33.3%) n (%)
Participants with a grade 2 TEAE of nsVT (Phase 1 Part 1; Part 1, 20 mg): One
Participants with at least one TEAE (Phase 1 Part 1; Part 1, 20 mg): 1 (16.7%) n (%)
Participants with at least one TEAE (Phase 1 Part 1; Part 1, 40 mg): 1 (16.7%) n (%)
Any TEAEs possibly related to the IMP (as assessed by investigator) (Phase 1 Part 1; Part 1 SAD pooled, N=18): 3 (16.7%) n (%)
Abdominal pain upper (Phase 1 Part 1; Part 1 SAD pooled, n=18): 1 (5.6) n (%)
Application site scab (Phase 1 Part 1; Part 1 SAD pooled, n=18): 1 (5.6) n (%)
Cardiac disorders (Phase 1 Part 1; Part 1 SAD pooled, n=18): 1 (5.6) n (%)
Coronavirus infection (Phase 1 Part 1; Part 1 SAD pooled, n=18): 0 n (%)
Cough (Phase 1 Part 1; Part 1 SAD pooled, n=18): 0 n (%)
Dermatitis contact (Phase 1 Part 1; Part 1 SAD pooled, n=18): 0 n (%)
Dizziness (Phase 1 Part 1; Part 1 SAD pooled, n=18): 1 (5.6) n (%)
Dysgeusia (Phase 1 Part 1; Part 1 SAD pooled, n=18): 0 n (%)
Epistaxis (Phase 1 Part 1; Part 1 SAD pooled, n=18): 0 n (%)
Erythema (Phase 1 Part 1; Part 1 SAD pooled, n=18): 0 n (%)
Folliculitis (Phase 1 Part 1; Part 1 SAD pooled, n=18): 0 n (%)
Gastrointestinal disorders (Phase 1 Part 1; Part 1 SAD pooled, n=18): 1 (5.6) n (%)
General disorders and administration site conditions (Phase 1 Part 1; Part 1 SAD pooled, n=18): 2 (11.1) n (%)
Headache (Phase 1 Part 1; Part 1 SAD pooled, n=18): 0 n (%)
Infections and infestations (Phase 1 Part 1; Part 1 SAD pooled, n=18): 0 n (%)
Injury, poisoning and procedural complications (Phase 1 Part 1; Part 1 SAD pooled, n=18): 0 n (%)
Limb injury (Phase 1 Part 1; Part 1 SAD pooled, n=18): 0 n (%)
Medical device site dermatitis (Phase 1 Part 1; Part 1 SAD pooled, n=18): 1 (5.6) n (%)
Nasal discomfort (Phase 1 Part 1; Part 1 SAD pooled, n=18): 0 n (%)
Nausea (Phase 1 Part 1; Part 1 SAD pooled, n=18): 1 (5.6) n (%)
Nervous system disorders (Phase 1 Part 1; Part 1 SAD pooled, n=18): 1 (5.6) n (%)
Participants with ≥1 TEAE (Phase 1 Part 1; Part 1 SAD pooled, n=18): 4 (22.2%) n (%) and 4 (22.2) n (%)
Participants with ≥1 TEAE leading to discontinuation of investigational product (Phase 1 Part 1; Part 1 SAD pooled, n=18): 0 n (%)
Participants with ≥1 TEAE of grade 1 severity (Phase 1 Part 1; Part 1 SAD pooled, n=18): 4 (22.2) n (%)
Participants with ≥1 TEAE of grade 2 severity (Phase 1 Part 1; Part 1 SAD pooled, n=18): 0 n (%)
Participants with ≥1 TEAE of grade 3 severity (Phase 1 Part 1; Part 1 SAD pooled, n=18): 0 n (%)
Participants with ≥1 TESAE (Phase 1 Part 1; Part 1 SAD pooled, n=18): 0 n (%)
Photophobia (Phase 1 Part 1; Part 1 SAD pooled, n=18): 0 n (%)
Post procedural erythema (Phase 1 Part 1; Part 1 SAD pooled, n=18): 0 n (%)
Post procedural inflammation (Phase 1 Part 1; Part 1 SAD pooled, n=18): 0 n (%)
Procedural pain (Phase 1 Part 1; Part 1 SAD pooled, n=18): 0 n (%)
Respiratory, thoracic and mediastinal disorders (Phase 1 Part 1; Part 1 SAD pooled, n=18): 1 (5.6) n (%)
Sensation of foreign body (Phase 1 Part 1; Part 1 SAD pooled, n=18): 0 n (%)
Skin abrasion (Phase 1 Part 1; Part 1 SAD pooled, n=18): 0 n (%)
Skin and subcutaneous tissue disorders (Phase 1 Part 1; Part 1 SAD pooled, n=18): 0 n (%)
Suture rupture (Phase 1 Part 1; Part 1 SAD pooled, n=18): 0 n (%)
Ventricular tachycardia (Phase 1 Part 1; Part 1 SAD pooled, n=18): 1 (5.6) n (%)
Vessel puncture site haematoma (Phase 1 Part 1; Part 1 SAD pooled, n=18): 0 n (%)
Vision blurred (Phase 1 Part 1; Part 1 SAD pooled, n=18): 0 n (%)
Vomiting (Phase 1 Part 1; Part 1 SAD pooled, n=18): 1 (5.6) n (%)
Wheezing (Phase 1 Part 1; Part 1 SAD pooled, n=18): 1 (5.6) n (%)
Deaths, SAEs, AEs of CTCAE grade 3 or higher (Phase 1 Part 1; Parts 1 and 2): No deaths, serious adverse events (SAEs) or AEs of CTCAE grade 3 or higher were reported
Participants with a TEAE of nsVT during the study (Phase 1 Part 1; Parts 1 and 2): Three
clinical laboratory results, vital signs, physical examinations, ECGs, oxygen saturation (Phase 1 Part 1; Parts 1 and 2): no clinically significant changes
Overall safety and tolerability (Phase 1 Part 1; both study parts): safe and well tolerated
serum osteocalcin levels (osteocalcin; 15 and 20 mg doses): reductions
serum osteocalcin levels vs placebo (osteocalcin; lower doses): comparable to those in the placebo group
differentiation of alveolar epithelial type II cells into alveolar type I cells [1]: increasing differentiation of alveolar epithelial type II cells into alveolar type I cells
mean terminal elimination half-life ([2]; after a single dose, across dose cohorts): 10 to 11 h
median time to maximum plasma concentration (tmax) ([2]; oral, across dose cohorts): 1 to 1.5 h
Dose proportionality (power-model approach) ([2]; single doses 7-40 mg): behaves dose-proportionally
reduction of median AXIN2 mRNA levels (AXIN2 mRNA; 15 and 20 mg cohorts): 50%–60%
AXIN2 mRNA expression vs placebo-treated participants (AXIN2 mRNA; all dose levels, after 14 consecutive days of dosing): significantly reduced from baseline
serum BSAP levels (BSAP; 20 mg dose): reductions
serum BSAP levels vs placebo (BSAP; lower doses): comparable to those in the placebo group
Serum Wnt7a levels (Wnt7a): reduced on study day 16 for all AZD5055 dose levels evaluated

— article PMC12177174 (iScience, 2025)
